Experimental data from different studies.
Each line is one published result; the experiments were not run side by side.
JAK2: Tyrosine-protein kinase JAK2 (JAK2, Homo sapiens, UniProt O60674)
JAK2 JH1: Tyrosine-protein kinase JAK2, JH1 (JAK2, Homo sapiens, UniProt O60674)

SMILES | target | read-out | mode | technique | tested at | quantity | value
COc1ccc2oc(-c3ccc4nc(N)oc4c3)c/c(=N\c3ccccc3NC(=O)CCN)c2c1 | JAK2 | binding |  |  | 1 µM | remaining binding | 96%
C1=C/COCc2cc(ccc2OCCN2CCCC2)Nc2nccc(n2)-c2cccc(c2)COC/1 | JAK2 JH1 | cell-free assay |  |  | 0.1 µM | remaining signal | 6.8%
CCCCC(=O)Nc1ccc(-c2ccc3ncn(CCC)c(=O)c3c2)cn1 | JAK2 JH1 | binding |  | competition with immobilised ligand | 0.5 µM | remaining binding | 100%
C=CC(=O)N1CCC([C@@H]2CCNc3c(C(N)=O)c(-c4ccc(Oc5ccccc5)cc4)nn32)CC1 | JAK2 JH1 | enzyme activity | inhibitor |  | 1 µM | inhibition | 12%
C#Cc1cc(-c2cc(Nc3nc(N[C@@H](C)c4ccc(F)cn4)ncc3Cl)n[nH]2)ccc1C=O | JAK2 | enzyme activity | inhibitor |  | 0.2 µM | inhibition | 99.7%
C[C@H]1CC[C@H](n2c3cnccc3c3cnc(Nc4ccc5c(n4)CCN(C(=O)CO)C5)nc32)CC1 | JAK2 JH1 | cell-free assay |  | competition with immobilised ligand | 1 µM | remaining binding | 50%
N#Cc1ccc(NC(=O)Nc2ccccc2)cc1 | JAK2 JH1 | cell-free assay |  | competition with immobilised ligand | 25 µM | remaining binding | 86%
CC(C)S(=O)(=O)c1ccc2nccc(Nc3ccc4sc(C5CCCC5)nc4c3)c2c1 | JAK2 | enzyme activity | inhibitor |  | 1 µM | activity vs control | 98%
CO[C@@H]1[C@H](N(C)C(=O)c2ccccc2)C[C@H]2O[C@]1(C)n1c3ccccc3c3c4c(c5c6ccccc6n2c5c31)C(=O)NC4 | JAK2 JH1 | enzyme activity | inhibitor |  | 1 µM | inhibition | 100%
CN1CCN(C(=O)c2ccc(NC(=O)Nc3ccc(N(C)c4ccnc(Nc5ccc(CS(C)(=O)=O)cc5)n4)cc3)cc2)CC1 | JAK2 JH1 | cell-free assay |  | competition with immobilised ligand | 1 µM | remaining binding | 4.7%
